{"source": "PubChem BioAssay AID1525", "about": "(The Scripps Research Institute Molecular Screening Center, 2009)", "note": "This is one part of the list. Values without a mark were called inactive. Active and inactive are the calls of the source.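 How the source made its calls: active means mean activation over replicates above a set limit taken from the earlier TRPN1 channel primary screen (cut at about 19% in these data); inactive means the rest.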"}
{"system": "TRPN1 (NOMPC) [Danio rerio]", "assay": "zebrafish TRPN1 channel agonists, counter-screen for TRPML3 agonist project, cell-based, HEK293 TRPN1-YFP, Fluo-8 calcium (AID 1525)", "details": "Fluo-8 calcium fluorescence, at 3 µM, active compounds read high, scaled: carbachol wells 100%, DMSO wells 0%", "summary_of_the_method": "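Assay system: HEK293 cells expressing zebrafish TRPN1-YFP channel; Times: dye loading 1 h 37 °C plus 30 min ambient; Detection: Fluo-8 calcium, trypan red quencher, 5 s basal, 120 s post-addition; Controls: carbachol 87 µM as high, DMSO 0.3% as low; Repeats: triplicate wells per compound.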"}
{"smiles": "CC1=CC(C)(C)N(C(=O)CSc2nnc(-c3ccccc3)o2)c2ccc(C)cc21", "activation": "0.12%"}
{"smiles": "COc1ccc(Cl)cc1N(CC(=O)N1CCCCC1)S(C)(=O)=O", "activation": "2.78%"}
{"smiles": "COc1ccc(N(CCC#N)S(=O)(=O)c2ccc(Cl)cc2)cc1", "activation": "0.61%"}
{"smiles": "C=C(C)Cn1c(C)cc(C)c(S(=O)(=O)c2ccccc2C)c1=O", "activation": "-3.19%"}
{"smiles": "COc1cc(/C=C(\\C#N)c2nc3c(s2)CC(C)CC3)ccc1O", "note": "(stereo not drawn)", "activation": "14%"}
{"smiles": "Cc1cccc(C)c1N1CCN(S(=O)(=O)N2CCCCC2)CC1", "activation": "28.3% (active)"}
{"smiles": "COc1ccc(S(=O)(=O)N2CCCC2)c(C)c1C", "activation": "0.75%"}
{"smiles": "COc1ccc(-c2noc(CN(C)S(=O)(=O)c3ccc(C)cc3)n2)cc1", "activation": "5.96%"}
{"smiles": "O=C(CC(O)(C(F)(F)F)C(F)(F)F)Nc1ccc(Cl)c(Cl)c1", "activation": "21.3% (active)"}
{"smiles": "CCOc1ccc(S(=O)(=O)N2CCCCCC2)c2ccccc12", "activation": "-0.72%"}
{"smiles": "COc1ccccc1N(CC(=O)N1CCCCC1)S(=O)(=O)c1ccccc1", "activation": "1.91%"}
{"smiles": "CCOC(=O)C1=C(NC(=S)NC(=O)c2ccccc2)c2ccccc2CC1(C)C", "activation": "15.5%"}
{"smiles": "CCN(CC)S(=O)(=O)c1ccc2c3c(cccc13)C(=O)S2", "activation": "-0.76%"}
{"smiles": "O=S(=O)(Nc1ccccc1N1CCOCC1)c1ccc(Cl)s1", "activation": "0.07%"}
{"smiles": "CC1CCCC(C)N1C(=O)CN1CCN(c2nc(-c3ccc(F)cc3)cs2)CC1", "note": "(stereo not drawn)", "activation": "4.68%"}
{"smiles": "CCN(CC)C(=O)CC1(c2ccccc2OC)CCOC(C(C)C)C1", "note": "(stereo not drawn)", "activation": "-1.47%"}
{"smiles": "c1ccc2c(C[n+]3csc4ccccc43)cccc2c1", "activation": "-0.03%"}
{"smiles": "CC1(C)CCCC2=C1CC1C(=O)N(c3ccccc3)C(=O)C1C2", "note": "(stereo not drawn)", "activation": "-0.48%"}
